Sampled rows, rich in hits. Any-hit rate of the full collection: about 5.1%.
Ecoli WT expand: E. coli BW25113 growth inhibition, expanded screen; growth inhibition, % at 100 µM; 98,000 tested, 0.15% active; OD600 absorbance;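 active = growth inhibition above about 50% at one test dose, limit read from the data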;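 note: growth measured after 20 h incubation at 37 °C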
BAP1 inh: human BAP1 deubiquitinase inhibition | Q92560 | recombinant BAP1, Ub-AMC hydrolysis fluorescence kinetic; stronger effect = lower value | calls only at 20 µM | 72,000 tested, 0.48% active;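 active = activity remaining at or below 50% of control, provided the compound also passes the data quality filters; inactive = the rest, including low values that fail the filters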
M1 antagonist: M1 muscarinic receptor (rat) antagonism | CHO-M1 cells, Fluo-4 calcium, ACh EC80 antagonist mode; stronger effect = lower value | B-score at 10 µM | 64,000 tested, 3.4% active;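 active = calcium fluorescence response, raw or row-and-column corrected B-score, differing from the plate sample mean either way at a set confidence level, mostly lower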
M1 ag: activates the M1 muscarinic receptor; B-score at 10 µM; 64,000 tested, 3% active; CHO-M1 cells, Fluo-4 calcium fluorescence, agonist mode; stronger effect = higher value;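 active = fluorescence rise, raw or as B-score row- and column-corrected plate score, outside the 99.7% band of its plate's samples, either direction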
Hsp90 block: displaces geldanamycin probe from tumor Hsp90; P07900; AID 429; NCI-N417 lysate Hsp90, Cy3B-geldanamycin FP displacement; 64,000 tested, 0.35% active; inhibition, % at 30 µM;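 active = inhibition above 50%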
Ecoli tolC: blocks growth of E. coli BW25113 tolC mutant; OD615; growth inhibition, % at 10 µM (by protocol); 65,000 tested, 2.2% active; AID 573;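 active = growth inhibition at or above a cutoff equal to the mean over every tested compound plus 3 SD, cut at about 60% in these data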;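 note: growth measured after 20 h incubation at 37 °C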
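signal = optical density read at 615 nm | test system = E. coli ΔtolC::kan strain BW25113 | timing = 20 h compound exposure of bacteria at 37 °C | buffer or medium = LB medium plus 50 µg/mL kanamycin | compound dosing = 10 µM final, single dose | evaluation = % inhibition of E. coli growth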
M1 agonist conf: rat M1 muscarinic agonism, confirmation; shares compounds with M1 ag; CHO-M1 cells, Fluo-4 calcium fluorescence, agonist mode; actives lie on both sides; fluorescence change (max-min) at 10 µM; 1,700 tested, 19% active; AID 1488;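 active = fluorescence change differs from the solvent-only DMSO control mean at a set confidence level in both duplicate runs; inconclusive = differs from solvent-only control mean in just one of two runs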;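 note: an EC20 dose of acetylcholine follows compound addition during the same imaging run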
M4 agonist ctr: activates rat M4 receptor in counter-screen for M1 agonists. shares compounds with M1 ag. CHO M4/Gqi5 cells, Fluo-4 calcium fluorescence, agonist mode; actives lie on both sides. fluorescence change (max-min) at 10 µM. 1,700 tested, 9% active;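 active = fluorescence change differing from the plate's solvent-only control wells at 99.7% confidence in both duplicates, whether higher or lower; inconclusive = differs from solvent controls in only one of two duplicates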
Target sequence (P08485 whole entry, looked up): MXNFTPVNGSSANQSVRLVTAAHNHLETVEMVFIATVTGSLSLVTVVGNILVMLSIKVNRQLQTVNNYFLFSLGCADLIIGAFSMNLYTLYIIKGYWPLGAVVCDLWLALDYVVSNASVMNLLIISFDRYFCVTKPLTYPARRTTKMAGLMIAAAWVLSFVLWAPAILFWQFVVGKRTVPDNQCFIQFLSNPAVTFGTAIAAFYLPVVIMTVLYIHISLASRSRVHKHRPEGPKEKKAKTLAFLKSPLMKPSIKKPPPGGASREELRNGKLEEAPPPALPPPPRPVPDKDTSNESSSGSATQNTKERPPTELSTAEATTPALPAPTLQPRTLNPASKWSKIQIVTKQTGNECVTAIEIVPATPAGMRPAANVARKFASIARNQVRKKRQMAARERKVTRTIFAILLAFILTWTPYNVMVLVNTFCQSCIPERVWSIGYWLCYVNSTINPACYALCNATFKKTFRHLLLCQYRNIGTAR
A number is an active result; - = inactive; ? = inconclusive; . = no result shown.

SMILES	Ecoli WT expand	BAP1 inh	M1 antagonist	M1 ag	Hsp90 block	Ecoli tolC	M1 agonist conf	M4 agonist ctr
COc1cc2[nH]c(=O)n(CCCCCC(=O)N3CCN(c4ccccc4)CC3)c(=O)c2cc1OC	-	.	-	2.8	.	-	-	-
CCOC(=O)c1[nH]c2ccccc2c1CCCN1C(=O)c2ccccc2C1=O	-	.	.	.	.	.	.	.
Clc1ccc(C2=Nn3c(nnc3-c3cccc(Br)c3)SC2)cc1	.	-	.	.	.	.	.	.
CCOC(=O)Cc1csc(NC(=O)c2ccc3c(c2)OCO3)n1	-	-	-	-2.3	-	-	-	?
COc1ccc(Oc2c(C)oc3c(CN4CCOCC4)c(O)ccc3c2=O)cc1	-	.	.	.	.	.	.	.
CCN1C(=O)N(C)C2C1N(CC)C(=O)N2C (stereo not given)	.	-	.	.	.	.	.	.
COc1cccc(C(=O)Nc2nc3ccc4sc(C)nc4c3s2)c1	.	-	.	.	.	.	.	.
CC(=O)c1ccc(OCC(O)CN2CCC(C)CC2)cc1 (stereo not given)	-	-	-	-	-	-	.	.
CCCOC(=O)C1=C(C)NC2=C(C(=O)CCC2)C1c1ccc(OC)c(OC)c1OC (stereo not given)	.	-	.	.	.	.	.	.
COc1cc(C(=O)N(CCc2ccccc2)C2CC3CCC(C2)N3C)cc(OC)c1OC (stereo not given)	-	-	-	-	-	-	.	.
COc1ccccc1S(=O)(=O)Cc1ccc(C(=O)N2CCN(c3ccccc3)CC2)o1	-	-	-	-	-	-	.	.
COc1ccc(-c2nnc3sc(-c4ccco4)nn23)cc1OC	-	-	-	4.3	-	-	-	-
CN1C(=O)c2cccc(NCCCN3C(=O)c4ccccc4C3=O)c2C1=O	-	-	-	4.8	-	-	-	-
CCOC(=O)COc1ccc(C2C3=C(CC(C)(C)CC3=O)OC3=C2C(=O)CC(C)(C)C3)cc1OC	.	-	.	.	.	.	.	.
CCC(=O)N(CC)c1nc(-c2ccc(OC)cc2)cs1	-	-	-	46	-	-	?	-75
Cc1ccc(Cn2ccc(NC(=O)c3cc(-c4ccc(Cl)cc4)on3)n2)cc1	-	-	-	-	-	-	.	.
Cc1ccc(C)c2[nH]c(=O)c(CN(Cc3ccco3)C(=O)Nc3ccccc3)cc12	-	-	-	5.2	-	-	-	-
CN1CCc2c(sc3c2C(=O)NC(c2cccs2)N3)C1 (stereo not given)	-	-	-	-	-	-	.	.
Cc1cccc(NC(=O)c2cc(NC(=O)c3ccco3)ccc2Cl)n1	-	.	-	2.5	-	-	-	-
COc1ccc(OCC(O)Cn2c(=N)n(CCN3CCOCC3)c3ccccc32)cc1 (stereo not given)	-	-	-	7.5	-	-	-	-
O=C(c1cccs1)N(Cc1ccccn1)Cc1ccco1	-	-	-	-	-	-	.	.
Cc1ccccc1C(=O)N1CCN(c2ccc(NC(=O)c3ccco3)cc2Cl)CC1	-	-	-	2.9	-	-	?	-
CCN1CCN(CC(O)COCc2ccccc2)CC1 (stereo not given)	-	-	-	-	-	-	.	.
COc1cc2[nH]c3c(N4CCN(c5ccccn5)CC4)ncnc3c2cc1OC	-	-	-	8.5	-	-	-	-
CCN(C(=O)c1ccc(C(C)(C)C)cc1)c1nnc(Cn2nnc3ccccc32)s1	-	-	-	3.2	-	62	?	-
SMILES	Ecoli WT expand	BAP1 inh	M1 antagonist	M1 ag	Hsp90 block	Ecoli tolC	M1 agonist conf	M4 agonist ctr
c1ccc2c(c1)nc(N1CCOCC1)c1nnnn12	-	-	-	6.4	-	-	-	-
O=c1c(-c2nc3ccccc3o2)c2oc3ccccc3n2c2ccccc12	-	.	-4.7	12	-	98	?	-
Cc1ccc(-c2noc(CCC(=O)Nc3cccc(C#N)c3)n2)cc1	-	-	-	3.5	-	-	-	-
CCN(CC)CC#CC(C)OCOCC#CCOC (stereo not given)	-	-	-	-4.1	-	-	?	-
O=C(CN(Cc1ccccc1Cl)C(=O)Cn1nnc(-c2cccs2)n1)NCC1CCCO1 (stereo not given)	-	-	-	7.7	-	-	-	-
O=C(Nc1ccc(O)c(-c2nc3ccccc3s2)c1)c1ccc(S(=O)(=O)N2CCCCC2)cc1	.	-	.	.	.	.	.	.
CCn1nc(NC(=O)c2ccccn2)c2cc3cc(C)ccc3nc21	-	-	-	-	-	-	.	.
COc1cc2c(C#N)c(N3CCN(c4ccccc4OC)CC3)nc(N)c2c(N)n1	-	.	-	3.4	-	-	-27	-
O=C(c1ccc(CS(=O)(=O)c2c(Cl)cccc2Cl)o1)N1CCN(c2ccccn2)CC1	-	-	-3	3.4	-	-	-	-

Compound activity as filed in PubChem.
